Results on three compounds are retold here after ChEMBL document CHEMBL1145905, “Design and synthesis of novel dimeric morphinan ligands for kappa and micro opioid receptors” (J Med Chem, 2003).

The structures appear in SMILES notation. The source made the active and inactive calls. No cut-off for these calls is given here.

As usually defined, the Ki is the dissociation constant of the complex between target and ligand, obtained from inhibition or displacement. Read a high Ki as lower affinity. One may read the EC50 as the concentration at which the effect is half-maximal. The low end stands for a more potent agent, the high end for a less potent agent. In general, IC50 refers to the concentration that inhibits the measured activity by half. Low readings indicate higher potency, high ones lower potency. Usually Emax stands for the greatest response seen or fitted, relative to the assay's reference.

Assay [1] deals with Delta-type opioid receptor (Homo sapiens, UniProt P41143). The experiment in a line: Inhibitory activity against Opioid receptor delta 1 in chinese Hamster Ovary (CHO) cell membranes was determined using [3H]naltrindole radioligand.
Assay [2] concerns the target T1, Mu-type opioid receptor (Homo sapiens, UniProt P35372).
The target in assay [3] is Opioid receptors; mu & kappa (Homo sapiens) (UniProt P41145+P35372). The assay is described as follows: Selective inhibitory activity was determined against kappa & mu opioid receptor in chinese Hamster Ovary (CHO) cell membranes.
Assay [4] has as its target T2, Kappa-type opioid receptor (Homo sapiens, UniProt P41145). The assay is described as follows: Inhibitory activity in stimulating [35S]-GTP-gamma S binding mediated by the Opioid receptor kappa 1 in chinese Hamster Ovary (CHO) cell membranes. It is filed as functional. In a few lines: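 Antagonist mode: membranes of CHO cells stably expressing human κ receptor (15 µg protein/tube) incubated with varying compound concentrations plus 100 nM U50,488, 60 min at 30 °C, in Tris/MgCl2/NaCl/EGTA buffer pH 7.4 with 3 µM GDP and [35S]GTPγS. Filtration, scintillation counting. Nonspecific binding with 10 µM GTPγS.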
In general terms: Binding of GTPγS marks nucleotide exchange on a G protein.

For assay [5], the target named is T1, Mu-type opioid receptor. The experiment in a line: Percent maximal stimulation in [35S]-GTP-gamma S binding assay mediated by the Opioid receptor mu 1 in chinese Hamster Ovary (CHO)membranes.
In assay [6] the target is T1, Mu-type opioid receptor. The assay is described as follows: Inhibitory activity against Opioid receptor mu 1 in chinese Hamster Ovary (CHO) cells membranes was determined using [3H]-DAMGO radioligand. It is filed as cell-based.
The target of assay [7] is T1, Mu-type opioid receptor. The experiment in a line: Maximal percent inhibitory activity was determined in stimulating [35S]-GTP-gamma S binding mediated by the Opioid receptor mu 1 in chinese Hamster Ovary (CHO) cell membranes. In a few lines:
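Antagonist mode: human μ-CHO membranes (7.5 μg protein) with 200 nM DAMGO plus varying compound concentrations, 3 μM GDP, […] [35S]GTPγS, 60 min at 30 °C, pH 7.4 buffer with Mg2+/NaCl/EGTA; filtration, counting.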

The target of assay [8] is T1, Mu-type opioid receptor. The assay is described as follows: Inhibitory activity was determined in stimulating [35S]-GTP-gamma S binding mediated by the Opioid receptor mu 1 in chinese Hamster Ovary (CHO)membranes.
The target in assay [9] is T2, Kappa-type opioid receptor. The assay is described as follows: Percent maximal stimulation in [35S]-GTP-gamma S binding assay mediated by the Opioid receptor kappa 1 in chinese Hamster Ovary (CHO)membranes. The format is functional.
Assay [10] has as its target T2, Kappa-type opioid receptor. The assay is described as follows: Inhibitory activity in stimulating [35S]-GTP-gamma S binding mediated by the Opioid receptor kappa 1 in chinese Hamster Ovary (CHO) cell membranes was determined. It is filed as functional.
Assay [11] has as its target Opioid receptors; delta & kappa (Homo sapiens) (UniProt P41145+P41143). The experiment in a line: Selective inhibitory activity was determined against kappa & delta opioid receptor in chinese Hamster Ovary (CHO) cell membranes.
For assay [12], the target named is T2, Kappa-type opioid receptor. The assay is described as follows: Inhibitory activity against Opioid receptor kappa 1 in chinese Hamster Ovary (CHO) cell membranes was determined using [3H]U-69593 radioligand.
For assay [13], the target named is T2, Kappa-type opioid receptor. The assay is described as follows: Maximal percent inhibitory activity in stimulating [35S]-GTP-gamma S binding mediated by the Opioid receptor kappa 1 in chinese Hamster Ovary (CHO) cell membranes; No Effect. The format is functional. A digest of the protocol:
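Antagonist mode: human κ-CHO membranes (15 μg protein) with 100 nM U50,488 plus varying compound concentrations, 3 μM GDP, […] [35S]GTPγS, 60 min at 30 °C, pH 7.4 buffer with Mg2+/NaCl/EGTA; filtration, counting.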

Sequence of Opioid receptors; mu & kappa (Homo sapiens) (P35372 whole entry, looked up): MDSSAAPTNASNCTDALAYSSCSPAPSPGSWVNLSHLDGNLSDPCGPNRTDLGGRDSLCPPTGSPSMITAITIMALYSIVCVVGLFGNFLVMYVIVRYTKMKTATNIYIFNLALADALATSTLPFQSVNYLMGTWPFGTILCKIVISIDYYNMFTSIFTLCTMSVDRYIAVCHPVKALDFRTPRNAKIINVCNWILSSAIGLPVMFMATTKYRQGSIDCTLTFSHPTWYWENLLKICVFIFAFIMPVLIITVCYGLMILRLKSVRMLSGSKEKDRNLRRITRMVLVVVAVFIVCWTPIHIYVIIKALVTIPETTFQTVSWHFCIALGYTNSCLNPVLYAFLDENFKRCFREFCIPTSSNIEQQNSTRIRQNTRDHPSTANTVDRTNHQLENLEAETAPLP
Sequence of Opioid receptors; mu & kappa (Homo sapiens) (P41145 whole entry, looked up): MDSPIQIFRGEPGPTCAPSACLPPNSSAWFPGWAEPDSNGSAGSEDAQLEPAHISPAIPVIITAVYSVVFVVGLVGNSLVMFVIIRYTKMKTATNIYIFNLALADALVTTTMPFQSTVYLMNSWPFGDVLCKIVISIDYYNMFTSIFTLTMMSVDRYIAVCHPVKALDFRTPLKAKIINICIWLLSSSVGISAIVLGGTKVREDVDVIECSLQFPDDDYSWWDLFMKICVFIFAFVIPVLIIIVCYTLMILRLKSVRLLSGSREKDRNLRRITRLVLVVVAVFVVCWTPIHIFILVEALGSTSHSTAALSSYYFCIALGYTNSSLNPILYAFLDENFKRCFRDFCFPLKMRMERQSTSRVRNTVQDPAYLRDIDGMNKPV
T1 sequence (P35372 whole entry): as the sequence (P35372 whole entry, looked up) above
T2 sequence (P41145 whole entry): as the sequence (P41145 whole entry, looked up) above
Sequence of Delta-type opioid receptor (P41143 whole entry): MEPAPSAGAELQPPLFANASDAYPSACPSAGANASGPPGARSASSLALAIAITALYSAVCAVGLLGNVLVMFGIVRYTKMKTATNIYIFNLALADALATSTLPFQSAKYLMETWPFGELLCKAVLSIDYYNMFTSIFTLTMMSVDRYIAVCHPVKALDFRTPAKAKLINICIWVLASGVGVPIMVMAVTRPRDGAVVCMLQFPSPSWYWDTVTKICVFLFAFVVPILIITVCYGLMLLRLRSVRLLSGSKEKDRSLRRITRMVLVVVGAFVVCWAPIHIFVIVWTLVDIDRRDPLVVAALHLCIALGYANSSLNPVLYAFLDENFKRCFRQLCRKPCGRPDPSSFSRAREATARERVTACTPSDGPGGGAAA
Sequence of Opioid receptors; delta & kappa (Homo sapiens) (P41143 whole entry, looked up): as the sequence (P41143 whole entry) above
Sequence of Opioid receptors; delta & kappa (Homo sapiens) (P41145 whole entry, looked up): as the sequence (P41145 whole entry, looked up) above

For the compound `O=C(/C=C/C(=O)Oc1ccc2c(c1)[C@@]13CCCC[C@H]1[C@@H](C2)N(CC1CCC1)CC3)Oc1ccc2c(c1)[C@@]13CCCC[C@H]1[C@@H](C2)N(CC1CCC1)CC3`, the Ki in assay [1] is 9.4 nM; on Mu-type opioid receptor [6], 0.2 nM; in assay [12], 0.078 nM. Also, the EC50 on Mu-type opioid receptor [2] was 2.9 nM; in assay [10], 2.3 nM. Further, the values for the Selectivity in [3] and in assay [11] were 3 and 120, respectively. The half-maximal inhibitory concentration (IC50) was determined as 2400 nM in assay [4] and 610 nM on Mu-type opioid receptor [8]. Besides, the Emax on Mu-type opioid receptor [5] came out at 50%; in assay [9], 90%. Moreover, the Imax at Mu-type opioid receptor [7] was 100%.

On to `O=C(CCCCCCCC(=O)Oc1ccc2c(c1)[C@@]13CCCC[C@H]1[C@@H](C2)N(CC1CCC1)CC3)Oc1ccc2c(c1)[C@@]13CCCC[C@H]1[C@@H](C2)N(CC1CCC1)CC3`, for which the NE result in assay [13] is “inactive”. In addition, the Ki in assay [1] is 21 nM; on Mu-type opioid receptor [6], 0.97 nM; in assay [12], 0.59 nM. For the same compound, the EC50 turned out to be 11 nM on Mu-type opioid receptor [2] and 15 nM in assay [10]. Also, the Selectivity came out at 2 in [3] and 35 in assay [11]. The Emax was determined as 57% at Mu-type opioid receptor [5] and 80% in assay [9]. The same compound gave an Imax at Mu-type opioid receptor [7] of 54%. This compound also had a concentration for half-maximal inhibition (IC50) on Mu-type opioid receptor [8] of 360 nM.

On to `O=C(CCC(=O)Oc1ccc2c(c1)[C@@]13CCCC[C@H]1[C@@H](C2)N(CC1CCC1)CC3)Oc1ccc2c(c1)[C@@]13CCCC[C@H]1[C@@H](C2)N(CC1CCC1)CC3`, for which the NE result in assay [13] is “inactive”. The Ki in [1] was found to be 9.4 nM; on Mu-type opioid receptor [6], 0.16 nM; in assay [12], 0.076 nM. Further, the half-maximal effective concentration (EC50) at Mu-type opioid receptor [2] was 7.4 nM; in assay [10], 4.5 nM. The Selectivity stood at 2 in assay [3] and 120 in assay [11]. Also, the Emax at Mu-type opioid receptor [5] came out at 50%; in assay [9], 70%. In addition, the Imax at Mu-type opioid receptor [7] amounted to 50%. This compound also came in with a concentration for half-maximal inhibition (IC50) at Mu-type opioid receptor [8] of 170 nM.
